Experimental findings from ChEMBL document CHEMBL3124841, “Discovery of vinyl sulfones as a novel class of neuroprotective agents toward Parkinson's disease therapy” (J Med Chem, 2014) are described below.

Test [1] deals with T1, Nuclear factor erythroid 2-related factor 2 (Mus musculus) (UniProt Q60795).
T1 sequence (whole entry): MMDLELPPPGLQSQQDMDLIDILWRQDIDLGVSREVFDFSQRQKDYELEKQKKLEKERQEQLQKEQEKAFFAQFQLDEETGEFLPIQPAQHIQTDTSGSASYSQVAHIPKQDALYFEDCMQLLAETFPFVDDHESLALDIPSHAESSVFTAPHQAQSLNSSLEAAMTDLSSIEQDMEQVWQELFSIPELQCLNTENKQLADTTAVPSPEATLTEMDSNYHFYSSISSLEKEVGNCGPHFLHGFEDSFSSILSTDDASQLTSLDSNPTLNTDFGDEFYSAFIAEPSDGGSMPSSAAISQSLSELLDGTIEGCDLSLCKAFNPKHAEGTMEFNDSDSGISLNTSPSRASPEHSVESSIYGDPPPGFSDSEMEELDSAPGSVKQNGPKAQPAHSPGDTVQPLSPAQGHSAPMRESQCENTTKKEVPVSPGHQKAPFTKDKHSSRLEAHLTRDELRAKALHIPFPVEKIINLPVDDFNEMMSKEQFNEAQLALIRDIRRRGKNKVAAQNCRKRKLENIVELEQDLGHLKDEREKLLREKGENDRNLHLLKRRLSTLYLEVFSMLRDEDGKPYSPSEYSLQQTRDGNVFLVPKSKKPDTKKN
Kind of test: Induction of Nrf2-dependent HO1 protein level in mouse BV-2 cells at 20 uM after 24 hrs by sandwich ELISA relative to control. The test is classed as cell-based. Summed up: (§1)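 Murine BV-2 microglia in DMEM/10% FBS, 2.0 × 10⁴ cells per well, treated at 20 μM for 24 h in triplicate. Lysates in NP-40 Tris buffer (pH 8.0) diluted tenfold; HO-1 measured by sandwich ELISA with HRP-streptavidin and Amplex Red fluorescence (ex 530/em 590 nm). Expressed as % of 0.04% DMSO vehicle control ± SEM; sulforaphane 5 μM as reference.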
(An ELISA detects its analyte on a solid surface through an enzyme-linked reagent.)

Test [2] addresses T1, Nuclear factor erythroid 2-related factor 2 (Mus musculus). Kind of test: Induction of Nrf2-dependent HO1 protein level in mouse BV-2 cells at 20 uM after 24 hrs by sandwich ELISA. In kind it is cell-based. Summed up: as §1

With `COc1cccc(S(=O)(=O)/C=C/c2ccccc2Cl)c1`, the fold change (FC) in test [1] came out at 2.8. In test [2], this compound registered an Activity of 284%.
The like results for `COc1ccc(S(=O)(=O)/C=C/c2ccccc2Cl)cc1` were, in that order, 1.6 and 158%.
The like results for `COc1cccc(S(=O)(=O)/C=C/c2ccccc2C(F)(F)F)c1` were, in that order, 2.5 and 251%.
For the compound `O=S(=O)(/C=C/c1cccc(F)c1)c1ccc(Cl)cc1`, the Activity in test [2] was determined as 105%.
On to `COc1cccc(S(=O)(=O)/C=C/c2cccc(Cl)c2)c1`, for which the fold change (FC) in test [1] is 1.1. In addition, in test [2], the Activity turned out to be 111%.
The matching figures for `COc1ccc(/C=C/S(=O)(=O)c2ccc(OC)cc2)cc1`: 1.3 and 133%.
For `COc1ccccc1S(=O)(=O)/C=C/c1ccccc1C(F)(F)F`, the fold change (FC) in test [1] worked out at 3.3. The compound also yielded an Activity in test [2] of 328%.
Take `O=S(=O)(/C=C/c1ccc(F)cc1)c1ccc(F)cc1`: the Activity in test [2] amounted to 141%.
Take `COc1ccc(S(=O)(=O)/C=C/c2ccccc2N)cc1`: the fold change (FC) in test [1] was 1.4. The same compound had an Activity in test [2] of 141%.
`O=S(=O)(/C=C/c1cccc(Cl)c1)c1ccc(F)cc1` returned an Activity in test [2] of 137%.
Same read-out and setting: with `O=S(=O)(/C=C/c1ccccc1C(F)(F)F)c1ccccc1` the figure was 193%; with `O=S(=O)(/C=C/c1ccccc1Cl)c1ccc(Cl)cc1`, 169%.
Compound `COc1cccc(S(=O)(=O)/C=C/c2ccc(F)cc2)c1` registered a fold change (FC) in test [1] of 1.6. For the same compound, in test [2], the Activity was found to be 160%.
`O=S(=O)(/C=C/c1ccc(C(F)(F)F)cc1)c1ccccc1` came in with an Activity in test [2] of 155%.
In test [1], `COc1ccc(S(=O)(=O)/C=C/c2cccc(Cl)c2)cc1` yielded a fold change (FC) of 1.2. Moreover, the Activity in test [2] came to 125%.
In the case of `COc1ccc(S(=O)(=O)/C=C/c2cccc(C(F)(F)F)c2)cc1OC`, the Activity in test [2] stood at 153%.
Turning to `COc1ccccc1S(=O)(=O)/C=C/c1ccc(F)cc1`, the fold change (FC) in test [1] was determined as 2.6. The Activity in test [2] was 259%.
`O=S(=O)(/C=C/c1ccccc1C(F)(F)F)c1ccc(Cl)cc1` showed an Activity in test [2] of 242%.
In test [1], `COc1ccccc1S(=O)(=O)/C=C/c1cccc(F)c1` displayed a fold change (FC) of 3.5. Moreover, the Activity in test [2] was found to be 353%.
With `COc1ccc([S+]([O-])/C=C/c2ccccc2C(F)(F)F)cc1` (stereo not drawn), the Activity in test [2] is 134%.
Take `O=S(=O)(/C=C/c1cccc(Cl)c1)c1ccc(Cl)cc1`: the Activity in test [2] was found to be 127%.
Regarding `O=S(=O)(/C=C/c1cccc(F)c1)c1ccc(F)cc1`, the Activity in test [2] came out at 177%.
In test [2], `O=S(=O)(/C=C/c1cccc(C(F)(F)F)c1)c1ccccc1` came in with an Activity of 188%.
Compound `COc1cccc(S(=O)(=O)/C=C/c2cccc(F)c2)c1` returned a fold change (FC) in test [1] of 1.4. Besides, the Activity in test [2] came out at 136%.
`COc1cccc(S(=O)(=O)/C=C/c2cccc(C(F)(F)F)c2)c1` gave a fold change (FC) in test [1] of 2. In test [2], this compound had an Activity of 204%.
The like results for `COc1ccc(S(=O)(=O)/C=C/c2cccc(OC)c2)cc1` were, in that order, 1.5 and 146%.
The matching figures for `COc1ccc(S(=O)(=O)/C=C/c2ccccc2OC(F)(F)F)cc1`: 2.1 and 212%.
The like results for `COc1ccccc1S(=O)(=O)/C=C/c1ccccc1F` were, in that order, 3.7 and 373%.
Compound `COc1ccccc1S(=O)(=O)/C=C/c1cccc(Cl)c1` showed a fold change (FC) in test [1] of 2.4. In test [2], this compound showed an Activity of 245%.
Take `O=S(=O)(/C=C/c1ccc(F)cc1)c1ccc(Cl)cc1`: the Activity in test [2] was found to be 111%.
The compound `O=S(=O)(/C=C/c1ccccc1Cl)c1ccc(F)cc1` came in with an Activity in test [2] of 225%.
For `O=S(=O)(/C=C/c1ccc(Cl)cc1)c1ccc(F)cc1`, the Activity in test [2] was found to be 112%.
Compound `COc1cccc(S(=O)(=O)/C=C/c2ccccc2F)c1` returned a fold change (FC) in test [1] of 1.5. Besides, the Activity in test [2] was 148%.
The matching figures for `COc1ccc(S(=O)(=O)/C=C/c2ccc(C(F)(F)F)cc2)cc1`: 1.5 and 154%.
With `COc1ccc(S(=O)(=O)/C=C/c2ccc(Cl)cc2)cc1`, the fold change (FC) in test [1] came out at 1.7. Further, the Activity in test [2] is 169%.
The like results for `COc1cccc(S(=O)(=O)/C=C/c2ccc(Cl)cc2)c1` were, in that order, 2.3 and 228%.
`O=S(=O)(/C=C/c1ccccc1F)c1ccc(F)cc1` yielded an Activity in test [2] of 241%.
On the same count and under the same terms, with `O=S(=O)(/C=C/c1ccc(C(F)(F)F)cc1)c1ccc(Cl)cc1` the figure was 140%; with `O=S(=O)(/C=C/c1ccc(C(F)(F)F)cc1)c1ccc(F)cc1`, 125%.
In test [1], `COc1ccc(S(=O)(=O)/C=C/c2ccccc2F)cc1` registered a fold change (FC) of 1.7. The Activity in test [2] is 174%.
The matching figures for `COc1ccccc1S(=O)(=O)/C=C/c1ccc(C(F)(F)F)cc1`: 3.6 and 357%.
The like results for `COc1ccc(S(=O)(=O)/C=C/c2ccccc2OC)cc1` were, in that order, 1.2 and 126%.
The like results for `COc1ccccc1S(=O)(=O)/C=C/c1ccc(Cl)cc1` were, in that order, 3.3 and 330%.
In test [2], `O=S(=O)(/C=C/c1ccc(Cl)cc1)c1ccc(Cl)cc1` yielded an Activity of 117%.
Take `COc1ccc(S(=O)(=O)/C=C/c2cccc(F)c2)cc1`: the fold change (FC) in test [1] worked out at 2. Also, in test [2], the Activity was 203%.
In turn, `COc1ccc(S(=O)(=O)/C=C/c2cccc(C(F)(F)F)c2)cc1` displayed a fold change (FC) in test [1] of 2.1. This compound displayed an Activity in test [2] of 214%.
Regarding `COc1ccc(S(=O)(=O)/C=C/c2ccccc2C(F)(F)F)cc1OC`, the Activity in test [2] was found to be 204%.
Compound `COc1ccc(S(=O)(=O)/C=C/c2ccccc2C(F)(F)F)cc1` displayed a fold change (FC) in test [1] of 2.6. This compound also returned an Activity in test [2] of 258%.
The like results for `COc1cccc(S(=O)(=O)/C=C/c2ccc(C(F)(F)F)cc2)c1` were, in that order, 1.5 and 148%.
For `O=S(=O)(/C=C/c1ccccc1C(F)(F)F)c1ccc(F)cc1`, in test [2], the Activity is 248%.
As to `COc1ccccc1S(=O)(=O)/C=C/c1cccc(C(F)(F)F)c1`, the fold change (FC) in test [1] is 2.6. The Activity in test [2] was determined as 256%.
`O=S(=O)(/C=C/c1ccccc1F)c1ccc(Cl)cc1` showed an Activity in test [2] of 107%.
As to `O=S(=O)(/C=C/c1cccc(C(F)(F)F)c1)c1ccc(F)cc1`, the Activity in test [2] is 158%.
On the same count and under the same terms, with `COc1ccc(C(=O)/C=C/c2ccccc2C(F)(F)F)cc1` the figure was 164%; with `O=S(=O)(/C=C/c1cccc(C(F)(F)F)c1)c1ccc(Cl)cc1`, 111%; with `COc1ccc(S(=O)(=O)/C=C/c2ccc(C(F)(F)F)cc2)cc1OC`, 119%.
In test [1], `COc1ccc(S(=O)(=O)/C=C/c2ccc(F)cc2)cc1` yielded a fold change (FC) of 1.8. Besides, in test [2], the Activity was found to be 177%.
